Measurements: ChEMBL document CHEMBL2163256, “6-(methylamino)hexane-1,2,3,4,5-pentanol 4-(((1S,2S)-1-hydroxy-2,3-dihydro-1H,1'H-[2,2-biinden]-2-yl)methyl)benzoate (PH46A): a novel small molecule with efficacy in murine models of colitis” (J Med Chem, 2012)
The source made the active and inactive calls. No cut-off for these calls is given here.

Columns and labels:
Mus musculus [1] = assay: Antiinflammatory activity against DSS-induced colitis BALB/c mouse model assessed as decrease in disease activity index at 3 mg/kg, po qd for 7 days measured on day 7 relative to vehicle-treated control; type: functional; design: scale not given: the % may be the effect or the level left
Procedure, shortened: (§1)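 Female SPF BALB/c mice, 6−8 weeks old; colitis induced by 5% DSS in tap drinking water (renewed every second day) for 7 days. Daily oral dosing for 7 days as suspension/solution in 0.5% carboxymethyl cellulose/2% Tween 80. Daily body weight; DAI per mouse each day from weight loss, occult blood and stool consistency; colon length at autopsy. Mean ± SEM, n = 6−7.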

Mus musculus [2] = assay: Antiinflammatory activity against DSS-induced colitis BALB/c mouse model assessed as decrease in myeloperoxidative activity at 30 mg/kg, po qd for 7 days measured on day 7 relative to vehicle-treated control; type: functional; design: scale not given: the % may be the effect or the level left
Procedure, shortened: (§2)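 In the 7-day 5% DSS BALB/c colitis model with daily oral dosing, colon MPO was measured in homogenized snap-frozen colon supernatant (protein determined) by a standard method.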

Mus musculus [3] = assay: Antiinflammatory activity against DSS-induced colitis BALB/c mouse model assessed as decrease in disease activity index at 10 mg/kg, po qd for 7 days measured on day 7 relative to vehicle-treated control; type: functional; design: scale not given: the % may be the effect or the level left; procedure, shortened: as §1
Mus musculus [4] = assay: Antiinflammatory activity in IL-10 -/- BALB/c mouse assessed as decrease in serum SAA level at 300 mg/kg, po administered as divided dose 3 times a week for 9 weeks (reference value: 468.9 +/- 38.37 ug/ml); type: functional
Procedure, shortened: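 IL-10−/− BALB/c-background mice, bred SPF, treated from 6−8 weeks of age by oral gavage of 300 mg/kg/week in distilled water (vehicle), Mon/Wed/Fri, for 9 weeks. Weight, rectal bleeding and prolapse monitored. At 9 weeks serum SAA was measured by sandwich ELISA. Proximal colon (1 cm) was fixed, H&E-stained and scored blinded by two observers (maximum 4). n = 9 vehicle, 11 treated; Student's t test.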

Mus musculus [5] = assay: Antiinflammatory activity against DSS-induced colitis BALB/c mouse model assessed as prevention of body weigth loss at 30 mg/kg, po qd for 7 days measured on day 7 relative to vehicle-treated control; type: functional; procedure, shortened: as §1
Mus musculus [6] = assay: Antiinflammatory activity against DSS-induced colitis BALB/c mouse model assessed as decrease in disease activity index at 30 mg/kg, po qd for 7 days measured on day 7 relative to vehicle-treated control; type: functional; design: scale not given: the % may be the effect or the level left; procedure, shortened: as §1
Mus musculus [7] = assay: Antiinflammatory activity against DSS-induced colitis BALB/c mouse model assessed as prevention of body weigth loss at 10 mg/kg, po qd for 7 days measured on day 7 relative to vehicle-treated control; type: functional; procedure, shortened: as §1
Mus musculus [8] = assay: Antiinflammatory activity against DSS-induced colitis BALB/c mouse model assessed as reduction in histological colon damage score at 30 mg/kg, po qd for 7 days measured on day 7 relative to vehicle-treated control; type: functional; design: scale not given: the % may be the effect or the level left
Procedure, shortened: (§3)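 After 7 days of 5% DSS with daily oral dosing, about 1 cm distal colon was fixed in 10% formaldehyde-saline, paraffin-embedded, cut into 5 μm serial sections and H&E-stained. Scoring covered cell infiltration (0−3) and extent of injury (0−3), done blinded by two independent observers.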

Mus musculus [9] = assay: Antiinflammatory activity against DSS-induced colitis BALB/c mouse model assessed as reduction in shortening of colon at 30 mg/kg, po qd for 7 days measured on day 7 relative to vehicle-treated control; type: functional; design: scale not given: the % may be the effect or the level left; procedure, shortened: as §1
Mus musculus [10] = assay: Antiinflammatory activity against DSS-induced colitis BALB/c mouse model assessed as increase in colon lenght at 10 mg/kg, po qd for 7 days relative to vehicle-treated control; type: functional, organism-based; design: dose 10 mg/kg; procedure, shortened: as §1
Mus musculus [11] = assay: Antiinflammatory activity against DSS-induced colitis BALB/c mouse model assessed as increase in colon lenght at 30 mg/kg, po qd for 7 days relative to vehicle-treated control; type: functional, organism-based; design: dose 30 mg/kg; procedure, shortened: as §1
Mus musculus [12] = assay: Antiinflammatory activity against DSS-induced colitis BALB/c mouse model assessed as decrease in disease activity index at 10 mg/kg, po qd for 7 days relative to vehicle-treated control; type: functional, organism-based; design: dose 10 mg/kg; procedure, shortened: as §1
Mus musculus [13] = assay: Toxicity in DSS-induced colitis BALB/c mouse model assessed as overt reactions at 30 mg/kg, po qd for 7 days relative to vehicle-treated control; type: organism-based; design: dose 30 mg/kg, route oral; conditions: in vivo, 168 h
Mus musculus [14] = assay: Antiinflammatory activity against DSS-induced colitis BALB/c mouse model assessed as decrease in disease activity index at 30 mg/kg, po qd for 7 days relative to vehicle-treated control; type: functional, organism-based; design: dose 30 mg/kg; procedure, shortened: as §1
Mus musculus [15] = assay: Antiinflammatory activity against DSS-induced colitis BALB/c mouse model assessed as decrease in myeloperoxidative activity at 5 mg/kg, po qd for 7 days measured on day 7 relative to vehicle-treated control; type: functional; design: scale not given: the % may be the effect or the level left; procedure, shortened: as §2
Mus musculus [16] = assay: Antiinflammatory activity against DSS-induced colitis BALB/c mouse model assessed as decrease in disease activity index at 5 mg/kg, po qd for 7 days measured on day 7 relative to vehicle-treated control; type: functional; design: scale not given: the % may be the effect or the level left; procedure, shortened: as §1
Mus musculus [17] = assay: Antiinflammatory activity against DSS-induced colitis BALB/c mouse model assessed as reduction in TNFalpha level at 5 mg/kg, po qd for 7 days measured on day 7 relative to vehicle-treated control; type: functional, organism-based; design: dose 5 mg/kg
Procedure, shortened: (§4)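 DSS colitis in female BALB/c mice (5% DSS in drinking water, 7 days, daily oral dosing). At autopsy, colon remaining after histology sampling snap-frozen, stored at −20 °C, thawed, contents removed, chopped and homogenized; supernatant protein determined. IL1b, IL6 and TNFα in colon supernatant by sandwich ELISA, expressed as ng/mg. Mean ± SEM, n = 6−7.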

Mus musculus [18] = assay: Antiinflammatory activity against DSS-induced colitis BALB/c mouse model assessed as reduction in IL6 level at 5 mg/kg, po qd for 7 days measured on day 7 relative to vehicle-treated control; type: functional, organism-based; design: dose 5 mg/kg; procedure, shortened: as §4
Mus musculus [19] = assay: Antiinflammatory activity against DSS-induced colitis BALB/c mouse model assessed as reduction in shortening of colon at 5 mg/kg, po qd for 7 days measured on day 7 relative to vehicle-treated control; type: functional; design: scale not given: the % may be the effect or the level left; procedure, shortened: as §1
Mus musculus [20] = assay: Antiinflammatory activity against DSS-induced colitis BALB/c mouse model assessed as reduction in IL1b level at 5 mg/kg, po qd for 7 days measured on day 7 relative to vehicle-treated control; type: functional, organism-based; design: dose 5 mg/kg; procedure, shortened: as §4
Mus musculus [21] = assay: Antiinflammatory activity against DSS-induced colitis BALB/c mouse model assessed as prevention of body weigth loss at 5 mg/kg, po qd for 7 days measured on day 7 relative to vehicle-treated control; type: functional; procedure, shortened: as §1
Mus musculus [22] = assay: Antiinflammatory activity against DSS-induced colitis BALB/c mouse model assessed as reduction in histological colon damage score at 5 mg/kg, po qd for 7 days measured on day 7 relative to vehicle-treated control; type: functional; design: scale not given: the % may be the effect or the level left; procedure, shortened: as §3

**Q.** Which Activity (Mus musculus [1]) does the source give for `CNC[C@H](O)[C@@H](O)[C@H](O)[C@H](O)CO.O=C(O)c1ccc(C[C@@]2(C3=Cc4ccccc4C3)Cc3ccccc3[C@H]2O)cc1` here?
**A.** The Activity was 24%.

**Q.** And the Activity (Mus musculus [2])?
**A.** Its Activity is 63%.

**Q.** And the Activity (Mus musculus [3])?
**A.** The Activity was 54%.

**Q.** What about the Activity (Mus musculus [4]) of the same compound?
**A.** The Activity was 342.7 µg/mL.

**Q.** What about the Activity (Mus musculus [5]) of the same compound?
**A.** Its Activity is 6.2%.

**Q.** What about the Activity (Mus musculus [6]) of the same compound?
**A.** Its Activity is 80%.

**Q.** What about the Activity (Mus musculus [7]) of the same compound?
**A.** Its Activity is 12.8%.

**Q.** And the Activity (Mus musculus [8])?
**A.** Its Activity is greater than 75%.

**Q.** What about the Activity (Mus musculus [9]) of the same compound?
**A.** The Activity was 76%.

**Q.** `O=C(O)c1ccc(C[C@]2(C3=Cc4ccccc4C3)Cc3ccccc3[C@H]2O)cc1` was tested. Which Activity (Mus musculus [10]) did it give?
**A.** Its Activity is “inactive”.

**Q.** What about the Activity (Mus musculus [11]) of the same compound?
**A.** Its Activity is “Active”.

**Q.** What about the Activity (Mus musculus [12]) of the same compound?
**A.** The Activity was “inactive”.

**Q.** What about the Activity (Mus musculus [13]) of the same compound?
**A.** Its Activity is “Non-toxic”.

**Q.** And the Activity (Mus musculus [14])?
**A.** Its Activity is “Active”.

**Q.** With `C[C@]12C=CC(=O)C=C1CC[C@@H]1[C@@H]2[C@@H](O)C[C@@]2(C)[C@H]1CC[C@]2(O)C(=O)CO` [PREDNISOLONE] as the compound, how does the Activity (Mus musculus [15]) read?
**A.** The Activity was 54%.

**Q.** What about the Activity (Mus musculus [16]) of the same compound?
**A.** Its Activity is 50%.

**Q.** What about the Activity (Mus musculus [17]) of the same compound?
**A.** Its Activity is “Active”.

**Q.** And the Activity (Mus musculus [18])?
**A.** Its Activity is “Active”.

**Q.** What about the Activity (Mus musculus [19]) of the same compound?
**A.** Its Activity is 39%.

**Q.** What about the Activity (Mus musculus [20]) of the same compound?
**A.** The Activity was “Active”.

**Q.** What about the Activity (Mus musculus [21]) of the same compound?
**A.** Its Activity is 12.6%.

**Q.** What about the Activity (Mus musculus [22]) of the same compound?
**A.** Its Activity is 26%.
